Experimental data published in ChEMBL document CHEMBL1121853, “New antiarrhythmic agents. 7. 2,3-Diaminopropionanilides” (J Med Chem, 1981).

How the values were obtained:
Rattus norvegicus [1] = assay: Anesthetic activity of compound (0.25%) was evaluated by duration of sciatic nerve block; assay type: functional
Summary of the method: (§1)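 Rat sciatic nerve block: 0.2 mL of test solution (concentration as base, with 1:100 000 epinephrine) injected into the mid-thigh around the sciatic nerve trunk, both hind limbs. Five rats per concentration, so up to 10 blocks. Animals examined at frequent intervals for onset of and recovery from motor block. Duration given as mean ± standard deviation.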

Rattus norvegicus [2] = assay: Anesthetic activity of compound (2.0%) was evaluated by duration of sciatic nerve block
Rattus norvegicus [3] = assay: Anesthetic activity of compound (1.0%) was evaluated by duration of sciatic nerve block; assay type: functional; summary of the method: as §1
Rattus norvegicus [4] = assay: Anesthetic activity of compound (0.125%) was evaluated by duration of sciatic nerve block; assay type: functional; summary of the method: as §1
[5] = Lethal dose of compound evaluated by administering intraperitoneally to female CRCD mice; assay type: toxicity, organism-based; conditions: mouse, in vivo, ip
Summary of the method: (§2)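 Female CRCD mice (20–25 g), in groups, given compound dissolved in isotonic saline or distilled water, either by tail-vein (iv) or intraperitoneal injection. Doses expressed as base. LD50 and 95% confidence limits calculated by the minimum logit chi-square method.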

Rattus norvegicus [6] = assay: Anesthetic activity of compound (0.5%) was evaluated by duration of sciatic nerve block; assay type: functional; summary of the method: as §1
[7] = Lethal dose of compound evaluated by administering intravenously to female CRCD mice; assay type: toxicity, organism-based; conditions: mouse, in vivo, iv; summary of the method: as §2
Mus musculus [8] = species on record: Mus musculus; assay: Effective dose of compound that protects mice against chloroform induced tachycardia; assay type: functional
Summary of the method: (§3)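 Mice dosed subcutaneously, groups of 10. Over a 20-min period they were watched for ataxia, convulsions, loss of righting reflex or death, then each was placed in chloroform-vapor-saturated air until respiration ceased. ED50 with 95% Fieller limits for protection against tachycardia, ataxia and convulsions, calculated by Berkson's logit chi-square method.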

Mus musculus [9] = species on record: Mus musculus; assay: Effective dose of compound that evoked CNS toxicity in mice in the form of ataxia; assay type: functional; summary of the method: as §3
Mus musculus [10] = species on record: Mus musculus; assay: Effective dose of compound that evoked CNS toxicity in mice in the form of convulsions; assay type: functional; summary of the method: as §3
Mus musculus [11] = assay: Percent protection against chloroform induced tachycardia in mice at 15.8 mg/kg; Inactive; assay type: functional
Mus musculus [12] = assay: Percent protection against chloroform induced tachycardia in mice at 398 mg/kg; assay type: functional
Rattus norvegicus [13] = assay: Anesthetic activity of compound (0.25%) was evaluated by duration of sciatic nerve block; NB= no blocks (0/10); assay type: functional, organism-based; summary of the method: as §1
Rattus norvegicus [14] = assay: Anesthetic activity of compound (0.125%) was evaluated by duration of sciatic nerve block; NB= no blocks (0/10); assay type: functional, organism-based; summary of the method: as §1
Mus musculus [15] = assay: CNS toxicity expressed as percent of ataxia evoked in mice at a dose of 200 mg/kg; Inactive; assay type: functional
Mus musculus [16] = assay: Percent protection against chloroform induced tachycardia in mice at 200 mg/kg; Inactive; assay type: functional
Mus musculus [17] = assay: CNS toxicity expressed as percent of convulsions evoked in mice at a dose of 200 mg/kg; Inactive; assay type: functional
Mus musculus [18] = assay: CNS toxicity expressed as percent of ataxia evoked in mice at a dose of 631 mg/kg; assay type: functional
Mus musculus [19] = assay: CNS toxicity expressed as percent of convulsions evoked in mice at a dose of 631 mg/kg; assay type: functional
Mus musculus [20] = assay: Percent protection against chloroform induced tachycardia n mice at 631 mg/kg; Inactive; assay type: functional
Mus musculus [21] = assay: Percent death against chloroform induced tachycardia in mice at 631 mg/kg; assay type: functional
Summary of the method: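 Mice in groups of 10, dosed subcutaneously, then watched for 20 min for ataxia, convulsions, loss of righting reflex or death. Survivors were placed individually in chloroform-vapour-saturated air until respiration ceased. Percent of animals dead at the single dose was recorded alongside protection, ataxia and convulsion counts.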

Mus musculus [22] = assay: CNS toxicity expressed as percent of ataxia evoked in mice at a dose of 10 mg/kg; assay type: functional
Mus musculus [23] = assay: CNS toxicity expressed as percent of ataxia evoked in mice at a dose of 50.1 mg/kg; assay type: functional
Mus musculus [24] = assay: CNS toxicity expressed as percent of ataxia evoked in mice at a dose of 100 mg/kg; assay type: functional
Mus musculus [25] = assay: Percent protection against chloroform induced tachycardia in mice at 100 mg/kg; assay type: functional
Mus musculus [26] = assay: CNS toxicity expressed as percent of convulsions evoked in mice at a dose of 100 mg/kg; assay type: functional
Mus musculus [27] = assay: CNS toxicity expressed as percent of convulsions evoked in mice at a dose of 79.4 mg/kg; Inactive; assay type: functional
Mus musculus [28] = assay: Percent protection against chloroform induced tachycardia in mice at 79.4 mg/kg; Inactive; assay type: functional
Mus musculus [29] = assay: CNS toxicity expressed as percent of ataxia evoked in mice at a dose of 79.4 mg/kg; assay type: functional

| SMILES | Duration (Rattus norvegicus [1]) [min] | Duration (Rattus norvegicus [3]) [min] | Duration (Rattus norvegicus [4]) [min] | LD50 [5] [mg/kg] | Duration (Rattus norvegicus [6]) [min] | ED50 (Mus musculus [8]) [mg/kg] | ED50 (Mus musculus [9]) [mg/kg] | ED50 (Mus musculus [10]) [mg/kg] | further results |
| --- | --- | --- | --- | --- | --- | --- | --- | --- | --- |
| CCN(CC)CC(C(=O)Nc1ccc(OC)cc1C)N(CC)CC (centres undefined) | 151 | 150 | 162 | 102 | 157 | – | – | – | Duration (Rattus norvegicus [2]): 184 min |
| CCCN(CC)CC(C(=O)Nc1ccc(OC)cc1C)N(CC)CCC (centres undefined) | 107 | – | 96 | 66 | 227 | – | – | – | – |
| CCCN(CC)C(CC)C(=O)Nc1c(C)cccc1C (centres undefined) [ETIDOCAINE] | 222 | – | 156 | 56 | 279 | – | – | – | LD50 [7]: 7 mg/kg |
| CCOc1ccccc1NC(=O)C(CN(C)CC)N(C)CC (centres undefined) | 105 | 189 | 78 | 94 | 136 | – | – | – | – |
| COCCN(C)CC(C(=O)Nc1c(C)cccc1C)N(C)CCOC (centres undefined) | – | – | – | – | – | 2.6 | 4.3 | 5.1 | – |
| C=CCN(C)CC(C(=O)Nc1c(C)cccc1C)N(C)CC=C (centres undefined) | – | – | – | – | – | – | 13 | 17 | Protection (Mus musculus [11]): 30% |
| CCCN(CC)CC(C(=O)Nc1ccccc1OC)N(CC)CCC (centres undefined) | 116 | – | 80 | – | 260 | – | – | – | LD50 [7]: 11 mg/kg |
| CCOc1ccc(NC(=O)C(CN(C)C)N(C)C)cc1OCC (centres undefined) | – | 133 | – | – | 83 | – | 199 | 317 | Protection (Mus musculus [12]): 50%; Duration (Rattus norvegicus [2]): 147 min; Duration (Rattus norvegicus [13]): No blocks; Duration (Rattus norvegicus [14]): No blocks |
| Cc1cccc(C)c1NC(=O)C1CNCCN1 (centres undefined) | – | – | – | – | – | – | – | – | Ataxia (Mus musculus [15]): 0%; Protection (Mus musculus [16]): 10%; Convulsions (Mus musculus [17]): 0% |
| Cc1cccc(C)c1NC(=O)C(CN(C)C)N(C)C (centres undefined) | – | – | – | – | – | 17 | 16 | 23 | – |
| C#CCN(C)CC(C(=O)Nc1c(C)cccc1C)N(C)CC#C (centres undefined) | – | – | – | – | – | – | – | – | Ataxia (Mus musculus [18]): 40%; Convulsions (Mus musculus [19]): 40%; Protection (Mus musculus [20]): 0%; Death (Mus musculus [21]): 40% |
| CCN(C)CC(C(=O)Nc1c(C)cccc1C)N(C)CC (centres undefined) | – | – | – | – | – | 13 | – | 12 | Ataxia (Mus musculus [22]): 100% |
| CCN(CC)CC(C(=O)Nc1ccccc1OC)N(CC)CC (centres undefined) | 91 | 178 | – | 70 | 66 | 81 | – | 65 | Duration (Rattus norvegicus [2]): 184 min; Ataxia (Mus musculus [23]): 40% |
| CCN(CC)CC(C(=O)Nc1cc(C)ccc1OC)N(CC)CC (centres undefined) | 125 | 273 | 94 | 81 | 166 | 106 | 96 | 137 | – |
| CCN(CC)CC(C(=O)Nc1cccc(OC)c1)N(CC)CC (centres undefined) | 87 | 145 | 77 | – | 100 | – | – | – | Ataxia (Mus musculus [24]): 0%; Duration (Rattus norvegicus [2]): 265 min; Protection (Mus musculus [25]): 60%; LD50 [7]: 20 mg/kg; Convulsions (Mus musculus [26]): 0% |
| CCN(CC)CCC(=O)Nc1c(C)cccc1C | 110 | 184 | – | – | 146 | 69 | 52 | – | – |
| Cc1cccc(C)c1NC(=O)C(CN1CCCC1)N1CCCC1 (centres undefined) | – | – | – | – | – | 14 | 12 | 12 | – |
| CCN(CC)CC(=O)Nc1c(C)cccc1C [LIDOCAINE] | 102 | 162 | – | – | 123 | 61 | 42 | – | – |
| Cc1cccc(C)c1NC(=O)C(CN1CCOCC1)N1CCOCC1 (centres undefined) | 72 | 138 | 72 | – | 102 | – | – | – | Convulsions (Mus musculus [27]): 0%; Duration (Rattus norvegicus [2]): 193 min; Protection (Mus musculus [28]): 10%; Ataxia (Mus musculus [29]): 100% |
| Cc1cccc(C)c1NC(=O)C(CN(C)C(C)C)N(C)C(C)C (centres undefined) | – | – | – | – | – | 6.1 | 6 | 9.3 | – |
| Cc1cccc(C)c1NC(=O)C(C)N (centres undefined) [TOCAINIDE] | – | 79 | – | – | 44 | 250 | 146 | – | LD50 [7]: 94 mg/kg |
| CCOc1ccccc1NC(=O)C(CN(CC)CC)N(CC)CC (centres undefined) | 138 | – | 140 | 81 | 176 | – | – | – | – |
